# GASC1 inh – inhibitors of GASC-1 (KDM4C) histone demethylase, primary screen, biochemical, single concentration HTS. hit rate 0.15% among 96,000. GST-KDM4C 2-372, H3K9me3 peptide, LANCE TR-FRET. AID 720574, 2013. Lysine-specific demethylase 4C (Homo sapiens), Q9H3R0. inhibition, % at 12.5 µM;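 active = mean replicate inhibition above about 25%, with at least 55% of replicates also reaching it, limit read from the data, passing the limit was not always enough; inconclusive = only one of those two conditions met; inactive = neither condition met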
#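 Material: N-terminal GST-fused human GASC-1 (KDM4C) fragment, residues 2-372. Input: 10 nM enzyme. Incubation: enzyme reaction 30 min, then detection 60 min, both room temperature. Doses: one test concentration per compound. Read-out basis: inhibition from TR-FRET ratio decrease. Detection: LANCE TR-FRET, excitation 340 nm, emissions 618 and 671 nm.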
# T cruzi growth-1 – T. cruzi intracellular proliferation inhibitors, primary screen, cell-based, beta-gal Tulahuen parasites, NIH3T3 host, luminescence; inhibition, % at 8.34 µM; T. cruzi beta-gal in NIH3T3, GalScreen luminescence, 90 h; AID 624255, 2012; hit rate 5.9% among 77,000;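 active = mean inhibition above about 93%, with at least 55% of replicates each passing it, limit read from the data, passing the limit was not always enough; inconclusive = only one of those two conditions holds; inactive = neither condition holds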
# Pf Dd2 growth – P. falciparum Dd2 growth inhibitors, primary screen, SYBR Green fluorescence, single dose replicates; 72 h; hits give low values; activity change, % at 10 µM; hit rate 2.3% among 94,000; AID 1159554, 2015; in the data active = activity change below about -80%; inconclusive = no clear call, values can overlap the other calls
# IDH1 mut inh – inhibitors of IDH1 R132H reductase, primary screen, biochemical, plate reader, single point; Isocitrate dehydrogenase [NADP] cytoplasmic (Homo sapiens), O75874; diaphorase/resazurin fluorescence, 60 min; inhibition, % at 10 µM; hit rate 0.18% among 70,000; in the data active = inhibition above about 34%; inconclusive = no clear call, values can overlap the other calls; inactive = below about 11%;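 note: 0% = DMSO and 100% = no enzyme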
# Target sequence (O75874 whole entry R132H): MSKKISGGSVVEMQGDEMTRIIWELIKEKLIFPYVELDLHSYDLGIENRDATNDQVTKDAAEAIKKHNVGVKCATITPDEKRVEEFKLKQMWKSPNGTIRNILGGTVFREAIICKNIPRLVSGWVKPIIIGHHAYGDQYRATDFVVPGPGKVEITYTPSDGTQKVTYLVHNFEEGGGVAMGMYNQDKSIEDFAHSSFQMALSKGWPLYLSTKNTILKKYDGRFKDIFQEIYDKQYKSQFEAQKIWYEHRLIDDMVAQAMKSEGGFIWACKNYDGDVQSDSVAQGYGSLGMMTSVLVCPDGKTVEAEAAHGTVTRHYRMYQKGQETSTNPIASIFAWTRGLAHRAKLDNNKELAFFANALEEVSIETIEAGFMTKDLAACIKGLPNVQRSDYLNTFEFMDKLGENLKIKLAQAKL
# T cruzi growth-2 – T. cruzi intracellular proliferation inhibitors, confirmation, cell-based, NIH3T3 host, beta-gal parasite, luminescence, cherry-pick; T. cruzi beta-gal in NIH3T3, GalScreen luminescence, 90 h; inhibition, % at 8.35 µM; hit rate 72% among 5,600; AID 651739, 2012; shares compounds with T cruzi growth-1;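 active = mean replicate inhibition above about 95% and at least 55% of replicates individually reaching it, limit read from the data; inconclusive = only one of the two criteria is met; inactive = neither criterion is met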
# T cruzi growth-3 – inhibitors of intracellular T. cruzi replication, confirmation, NIH3T3 host cells, beta-gal parasites, cherry-pick, set 2 | shares compounds with T cruzi growth-1 | T. cruzi beta-gal in NIH3T3, GalScreen luminescence, 90 h | inhibition, % at 2.09 µM | hit rate 21% among 5,600 | AID 651740, 2012;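 active = mean inhibition above about 95%, with at least 55% of replicates also reaching it, limit read from the data; inconclusive = meets just one of the two conditions; inactive = meets neither condition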;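 note: plate controls were neutral control median for no effect and positive control median for full effect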
# NIH3T3 tox – cytotoxicity in mouse NIH/3T3 fibroblasts, confirmation, cytotoxicity control for T. cruzi proliferation inhibitor project, cell-based, cherry-pick, single point | cytotoxicity (signal decrease), % at 8.35 µM | hit rate 14% among 5,600 | shares compounds with T cruzi growth-1 | NIH/3T3 viability, CellTiter-Glo ATP luminescence, 90 h;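 active = mean signal decrease across replicates above about 35% based on untreated-well scatter, with enough replicates individually passing, limit read from the data; inconclusive = no rule stated though some were filed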;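 note: 0% = median of neutral control wells and 100% = median of positive control wells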
# NIH3T3 tox 2 – NIH/3T3 fibroblast cytotoxicity, confirmation, cytotoxicity control, cell-based, cherry-pick, single point, set 2; NIH/3T3 viability, CellTiter-Glo ATP luminescence, 90 h; hit rate 56% among 5,600; AID 651744, 2012; shares compounds with T cruzi growth-1; inhibition, % at 24.9 µM;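 active = mean loss of cell viability signal at or above a set limit, and enough replicates individually reaching it; inconclusive = meets only the mean limit or only the replicate share; inactive = meets neither condition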;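 note: 0% = median of neutral control wells and 100% = median of positive control wells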
# An asterisk follows results filed as active; ? = inconclusive; . = not tested or not shown; ! = a repeat was not active. Compounds with a hit are over-represented: about 5.9% of the library has one in this group of screens.
SMILES,GASC1 inh,T cruzi growth-1,Pf Dd2 growth,IDH1 mut inh,T cruzi growth-2,T cruzi growth-3,NIH3T3 tox,NIH3T3 tox 2
C[C@@H]1CCCCO[C@@H](CN(C)C(=O)Nc2ccc(F)cc2)[C@H](C)CN([C@H](C)CO)C(=O)c2cc(NC(=O)c3ccccc3)ccc2O1,-1,93,-32,.,.,.,.,.
CC(C)c1ccc2oc(-c3ccc(Cl)c(NC(=O)COc4ccc([N+](=O)[O-])cc4)c3)nc2c1,.,.,.,0,.,.,.,.
CCn1c(SCc2nc3ccccc3c(=O)[nH]2)nnc1-c1ccccc1Br,.,.,.,-1,.,.,.,.
CC(C)NC(=O)N(C)C[C@H]1Oc2cc(-c3ccncc3)ccc2S(=O)(=O)N([C@@H](C)CO)C[C@@H]1C,1,110*,-19,2,85,38,-16,13
COc1ccc(-c2ccc([C@H]3[C@@H](CO)N4CCCCN(C(=O)c5ccc6c(c5)OCO6)C[C@H]34)cc2)cc1,-3,101*,-33,.,104*,66,49*,104*
CC(O)CNc1nc2c(c(=O)n(Cc3ccccc3F)c(=O)n2C)n1C (stereo not given),.,.,.,-2,.,.,.,.
O=C(NCCNC(=O)c1ccccc1[N+](=O)[O-])c1ccc(F)cc1,.,.,.,0,.,.,.,.
C[C@@H]1CCCCO[C@H](CN(C)S(=O)(=O)c2ccc(Cl)cc2)[C@H](C)CN([C@@H](C)CO)C(=O)c2cc(NC(=O)c3ccccc3)ccc2O1,0,101,-74,2,.,.,.,.
Cc1ccc(S(=O)(=O)NC(C)C(=O)Nc2c(C)cc(C)cc2C)cc1 (stereo not given),.,.,.,0,.,.,.,.
C[C@H](CO)N1C[C@H](C)[C@H](CN(C)S(C)(=O)=O)Oc2cc(-c3ccccc3)ccc2S1(=O)=O,-3,24,-8,1,.,.,.,.
COc1ccc2c3c([nH]c2c1)[C@H](CO)N(Cc1ccccc1)CC31CN(C(C)=O)C1,0,.,-73,.,.,.,.,.
COc1cccc(NC(=O)N(C)C[C@@H]2Oc3ncc(C#Cc4ccccc4)cc3C(=O)N([C@@H](C)CO)C[C@@H]2C)c1,.,?,-48,0,100*,58,29,12
O=C(O)c1cccc(NC(=O)c2cc(S(=O)(=O)N3CCOCC3)c(Cl)cc2Cl)c1,.,.,.,1,.,.,.,.
CN(C)CC#Cc1cccc(-c2nc(C(=O)N3CCN(Cc4ccccc4)CC3)cc3c2[C@@H](CCO)N(S(=O)C(C)(C)C)C3)c1 (stereo not given in full),.,.,-3,.,.,.,.,.
CN(C)C(=O)c1ccc(-c2ccc([C@H]3[C@@H](CO)N4CCCCN(Cc5cccnc5)C[C@H]34)cc2)cc1,0,?,-7,.,104*,91,3,-7
C[C@H](CO)N1C[C@H](C)[C@@H](CN(C)C(=O)Nc2ccc3c(c2)OCO3)Oc2cc(C#Cc3cccnc3)ccc2S1(=O)=O,-2,93,-47,.,.,.,.,.
CCC(=O)N1CC[C@@H]2[C@H]1c1cc(-c3cccc(OC)c3)ccc1N(C)[C@@H]2CO,0,105*,2,.,104*,108*,27,15
O=S(=O)(c1ccccc1)N1CCCCN2[C@H](CO)[C@H](c3ccc(C#CC4CCCC4)cc3)[C@@H]2C1,1,73,-7,.,.,.,.,.
CO[C@H]1C[C@@H]2CC[C@@H](C)[C@@](O)(O2)C(=O)C(=O)N2CCCC[C@H]2C(=O)O[C@H]([C@H](C)C[C@@H]2CC[C@@H](O)[C@H](OC)C2)CC(=O)[C@H](C)/C=C(\C)[C@@H](O)[C@@H](OC)C(=O)[C@H](C)C[C@H](C)/C=C/C=C/C=C\1C,.,.,.,0,.,.,.,.
C[C@@H]1CN([C@@H](C)CO)C(=O)c2c(c3ccccc3n2C)-c2ccccc2CO[C@H]1CN(C)C,-1,?,-17,-2,?,44,16,31
C[C@@H]1CCCCO[C@H](CN(C)C(=O)CCC(F)(F)F)[C@@H](C)CN([C@H](C)CO)C(=O)c2cc(NS(=O)(=O)c3ccc(Cl)cc3)ccc2O1,5,88,-22,.,.,.,.,.
COCC#Cc1cnc2c(c1)C(=O)N([C@H](C)CO)C[C@@H](C)[C@H](CN(C)Cc1ccc(-c3ccccc3)cc1)O2,0,119*,-69,-10,108*,39,20,102*
CO[C@@H](CN(C)S(=O)(=O)c1ccc(Cl)cc1)[C@@H](C)CN([C@H](C)CO)S(=O)(=O)c1cccc(Cl)c1,-3,?,-40,-1,92,56,54*,79*
Cc1ccc(S(=O)(=O)N2CC[C@@H]3[C@@H](CO)N(C)c4ccc(-c5cccc(C#N)c5)cc4[C@@H]32)cc1,-19,93,-7,.,.,.,.,.
COc1ccccc1NC(=O)CNC(=O)c1ccc(Cl)cc1Cl,.,.,.,-1,.,.,.,.
SMILES,GASC1 inh,T cruzi growth-1,Pf Dd2 growth,IDH1 mut inh,T cruzi growth-2,T cruzi growth-3,NIH3T3 tox,NIH3T3 tox 2
C[C@H](CO)N1C[C@H](C)[C@@H](CN(C)Cc2ccccc2)Oc2cc(-c3ccncc3)ccc2S1(=O)=O,5,117*,-69,.,99*,103*,71*,76*
COc1ccc(S(=O)(=O)N(C)C[C@H]2OCCCC[C@@H](C)Oc3ccc(NC(=O)C4CCCCC4)cc3C(=O)N([C@@H](C)CO)C[C@H]2C)cc1,1,57,-59,-3,.,.,.,.
CN1c2ccc(-c3cccc(C#N)c3)cc2[C@@H]2[C@@H](CCN2S(=O)(=O)c2ccccc2)[C@H]1CO,1,97*,-5,.,98*,109*,52*,76*
COCC(=O)N(C)C[C@@H]1Oc2cc(C#Cc3ccccc3)ccc2S(=O)(=O)N([C@@H](C)CO)C[C@H]1C,-1,?,-75,1,60,34,-6,21
CO[C@H](CN(C)S(=O)(=O)c1ccc(Cl)cc1)[C@H](C)CN(Cc1ccccc1Cl)[C@@H](C)CO,1,77,-25,-1,.,.,.,.
C[C@@H]1CCCCO[C@H](CN(C)Cc2ccc(C(F)(F)F)cc2)[C@H](C)CN([C@@H](C)CO)C(=O)c2cc(NC(=O)Nc3ccc4c(c3)OCO4)ccc2O1,-2,83,-80,-2,.,.,.,.
COc1cccc(-c2ccc3c(c2)[C@@H]2[C@@H](CCN2C(=O)C2CCC2)[C@H](CO)N3)c1,4,-6,-32,.,.,.,.,.

# Compound activity as filed in PubChem.
